ChEMBL document CHEMBL1154863 (J Nat Prod, 2010)
The source made the active and inactive calls.

Tests used:
[1] = molecular target: Neuronal acetylcholine receptor subunit alpha-7 (Rattus norvegicus, UniProt Q05941); assay: Displacement of [3H]iodo-MLA from alpha7 nAChR in rat cerebral cortex after 2 hrs by scintillation counting; format: tissue-based
Procedure, shortened: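 Washed rat cerebral cortex homogenate (3 mg wet weight) in Tris pH 7.4 buffer with salts. 2 h on ice. Nonspecific binding defined with 300 µM (−)-nicotine. Filtered onto BSA-soaked GF/B, then microplate scintillation counting.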

Mus musculus [2] = assay: Inhibition of nicotine-induced antinociception in sc dosed mouse assessed as reaction time taken to jump or lick paw after 5 mins by hot plate test; format: functional
Mus musculus [3] = assay: Inhibition of nicotine-induced antinociception in sc dosed mouse assessed as tail withdrawal latency after 5 mins by tail flick test; format: functional
[4] = molecular target: Neuronal acetylcholine receptor; alpha4/beta2 (Rattus norvegicus, UniProt P09483+P12390); assay: Displacement of [3H]epibatidine from alpha4beta2 nAChR in rat cerebral cortex after 4 hrs by scintillation counting; format: tissue-based
Chain of Neuronal acetylcholine receptor; alpha4/beta2 (P09483 whole entry): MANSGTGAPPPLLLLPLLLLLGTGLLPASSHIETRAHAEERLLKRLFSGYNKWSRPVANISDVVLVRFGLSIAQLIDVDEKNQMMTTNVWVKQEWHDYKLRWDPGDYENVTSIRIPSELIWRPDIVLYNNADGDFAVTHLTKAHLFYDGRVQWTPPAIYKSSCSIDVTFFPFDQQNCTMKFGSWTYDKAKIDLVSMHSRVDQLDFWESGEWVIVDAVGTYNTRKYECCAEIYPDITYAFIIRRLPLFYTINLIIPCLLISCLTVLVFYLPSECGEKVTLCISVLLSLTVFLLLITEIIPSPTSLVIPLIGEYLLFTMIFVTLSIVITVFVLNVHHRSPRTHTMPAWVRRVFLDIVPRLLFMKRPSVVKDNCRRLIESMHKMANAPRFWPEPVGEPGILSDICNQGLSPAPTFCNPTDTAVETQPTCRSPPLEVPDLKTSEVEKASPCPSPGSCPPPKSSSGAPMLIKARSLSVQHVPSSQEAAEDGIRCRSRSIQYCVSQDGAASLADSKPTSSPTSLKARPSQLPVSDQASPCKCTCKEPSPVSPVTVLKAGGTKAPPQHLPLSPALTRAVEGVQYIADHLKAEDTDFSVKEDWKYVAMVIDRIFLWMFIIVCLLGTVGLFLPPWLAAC
Chain of Neuronal acetylcholine receptor; alpha4/beta2 (P12390 whole entry): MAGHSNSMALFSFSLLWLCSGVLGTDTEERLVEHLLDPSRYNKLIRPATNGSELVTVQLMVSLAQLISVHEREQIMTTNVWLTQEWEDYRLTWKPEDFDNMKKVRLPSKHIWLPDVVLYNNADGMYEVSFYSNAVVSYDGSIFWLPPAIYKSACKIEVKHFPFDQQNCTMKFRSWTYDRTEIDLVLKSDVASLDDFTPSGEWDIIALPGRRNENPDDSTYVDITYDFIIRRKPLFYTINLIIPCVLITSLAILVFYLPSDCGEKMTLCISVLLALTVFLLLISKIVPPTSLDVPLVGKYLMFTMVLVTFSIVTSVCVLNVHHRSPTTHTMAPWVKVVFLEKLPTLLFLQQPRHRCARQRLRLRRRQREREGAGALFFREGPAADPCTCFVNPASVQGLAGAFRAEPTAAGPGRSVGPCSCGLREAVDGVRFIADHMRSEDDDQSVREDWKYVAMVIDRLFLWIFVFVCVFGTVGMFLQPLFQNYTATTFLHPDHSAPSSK
Procedure, shortened: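 Rat cerebral cortex homogenate (3 mg wet weight, washed three times) in 50 mM Tris pH 7.4 with NaCl, KCl, CaCl2, MgCl2. 4 h at room temperature. Filtration onto polyethylenimine-soaked GF/B, scintillation counting. Ki from IC50 by Cheng-Prusoff.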

Mus musculus [5] = assay: Antinociceptive activity in sc dosed mouse assessed as reaction time taken to jump or lick paw after 5 mins by hot plate test; format: functional
Procedure, shortened: (§1)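 Mice placed in a glass cylinder on a 55.0 °C hot plate. Two control latencies taken at least 10 min apart; normal latency 8–12 s. Jump or paw lick scored. Tested 5 min after s.c. injection, eight mice per dose. %MPE calculated against a 40 s maximum.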

Mus musculus [6] = assay: Effect on rectal body temperature in sc dosed mouse assessed as change in temperature after 30 mins by inducible hypothermia test; format: functional; conditions: 0.5 h
Procedure, shortened: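 Rectal temperature measured in mice with a thermistor probe inserted 24 mm, read before and 30 min after s.c. saline or analogue. Change from pre-treatment value calculated for each mouse.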

Mus musculus [7] = assay: Effect on locomotory activity in sc dosed mouse assessed as change in spontaneous activity after 5 mins by photocell interruption readings; format: functional
Procedure, shortened: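 Mice placed in photocell activity cages 5 min after s.c. saline or analogue. Beam interruptions recorded over the next 10 min and expressed as photocell interruption counts.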

Mus musculus [8] = assay: Antinociceptive activity in sc dosed mouse after 5 mins by tail flick test; format: functional
Procedure, shortened: (§2)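 Mice, tail-flick by the D'Amour–Smith method. Baseline latency 2–4 s, 10 s cutoff. Tested 5 min after s.c. injection. Response expressed as %MPE = (test−control)/(10−control)×100. 8–12 mice per dose, at least four doses per dose-response curve.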

Rattus norvegicus = species on record: Rattus norvegicus; assay: Selectivity ratio of Ki for rat alpha7 nAChR to Ki for rat alpha4beta2 nAChR
Mus musculus [9] = assay: Antinociceptive activity in mouse at 2 mg/kg, sc after 5 mins by tail flick test; format: functional; conditions: route subcutaneous; procedure, shortened: as §2
Mus musculus [10] = assay: Antinociceptive activity in mouse assessed as reaction time taken to jump or lick paw at 2 mg/kg, sc after 5 mins by hot plate test; format: functional; conditions: route subcutaneous; procedure, shortened: as §1
Mus musculus [11] = assay: Inhibition of nicotine-induced antinociception in mouse assessed as reaction time taken to jump or lick paw at 100 ug/kg after 5 mins by hot plate test; format: functional
Mus musculus [12] = assay: Inhibition of nicotine-induced antinociception in mouse assessed as reaction time taken to jump or lick paw at 50 ug/kg after 5 mins by hot plate test; format: functional
Mus musculus [13] = assay: Inhibition of nicotine-induced antinociception in mouse assessed as reaction time taken to jump or lick paw at 200 ug/kg after 5 mins by hot plate test; format: functional
Mus musculus [14] = assay: Inhibition of nicotine-induced antinociception in mouse assessed as reaction time taken to jump or lick paw at 10000 ug/kg after 5 mins by hot plate test; format: functional
[15] = Mus musculus, Tail, sc, 5 min, read-out: ED50

Chain of Neuronal acetylcholine receptor subunit alpha-7 (Q05941 whole entry): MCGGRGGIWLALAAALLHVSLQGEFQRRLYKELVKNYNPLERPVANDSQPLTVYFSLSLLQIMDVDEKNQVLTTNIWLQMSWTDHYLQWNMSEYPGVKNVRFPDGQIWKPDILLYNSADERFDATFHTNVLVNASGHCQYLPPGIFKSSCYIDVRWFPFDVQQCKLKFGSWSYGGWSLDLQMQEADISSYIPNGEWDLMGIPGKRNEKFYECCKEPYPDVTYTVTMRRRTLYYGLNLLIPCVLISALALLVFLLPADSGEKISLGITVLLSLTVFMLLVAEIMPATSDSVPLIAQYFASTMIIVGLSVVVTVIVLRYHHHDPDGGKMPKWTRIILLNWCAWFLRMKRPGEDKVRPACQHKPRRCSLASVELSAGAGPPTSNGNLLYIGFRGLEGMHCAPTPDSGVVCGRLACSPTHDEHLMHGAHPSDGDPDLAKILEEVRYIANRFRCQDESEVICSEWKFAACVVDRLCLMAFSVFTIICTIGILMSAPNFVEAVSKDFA

Row | SMILES | Ki [1] | AD50 (Mus musculus [2]) | AD50 (Mus musculus [3]) | Ki [4] | ED50 (Mus musculus [5]) | ED50 (Mus musculus [6]) | ED50 (Mus musculus [7]) | ED50 (Mus musculus [8]; [15]) | Ratio Ki (Rattus norvegicus) | Activity (Mus musculus [9]) | Activity (Mus musculus [10]) | inhibition in vivo at 0.1 mg/kg (Mus musculus [11]) | Activity (Mus musculus [5]) | Activity (Mus musculus [8]) | inhibition in vivo at 0.05 mg/kg (Mus musculus [12]) | ED50 (Mus musculus [8]) | inhibition in vivo at 0.2 mg/kg (Mus musculus [13]) | inhibition in vivo at 10 mg/kg (Mus musculus [14])
1 | Fc1cccc(-c2cc([C@H]3C[C@@H]4CC[C@H]3N4)cnc2Cl)c1 | 250 nM | 0.086 mg/kg | 0.0039 mg/kg | 0.012 nM | 0.43 mg/kg | 0.19 mg/kg | 0.07 mg/kg | 1 mg/kg | – | – | – | – | – | – | – | – | – | –
2 | Clc1cccc(-c2cc([C@H]3C[C@@H]4CC[C@H]3N4)cnc2Cl)c1 | 30.5 nM | 0.08 mg/kg | 0.0022 mg/kg | 0.013 nM | 4.2 mg/kg | 0.38 mg/kg | 0.06 mg/kg | 3.4 mg/kg | 2000 | – | – | – | – | – | – | – | – | –
3 | O=[N+]([O-])c1cccc(-c2cc([C@H]3C[C@@H]4CC[C@H]3N4)cnc2Cl)c1 | 229 nM | 0.18 mg/kg | 0.00025 mg/kg | 0.008 nM | 3.2 mg/kg | 1.4 mg/kg | 0.9 mg/kg | 4.6 mg/kg | – | – | – | – | – | – | – | – | – | –
4 | CN(C)c1cccc(-c2cc([C@H]3C[C@@H]4CC[C@H]3N4)cnc2Cl)c1 | 1100 nM | 0.56 mg/kg | 0.02 mg/kg | 0.009 nM | – | 3.3 mg/kg | – | – | – | 0% | 0% | – | – | – | – | – | – | –
5 | Fc1ccc(-c2cc([C@H]3C[C@@H]4CC[C@H]3N4)cnc2Cl)cc1 | 309 nM | – | 0.0005 mg/kg | 0.017 nM | 1.27 mg/kg | 0.33 mg/kg | 0.33 mg/kg | 2.48 mg/kg | – | – | – | 30% | – | – | – | – | – | –
6 | Clc1ccc(-c2cc([C@H]3C[C@@H]4CC[C@H]3N4)cnc2Cl)cc1 | 209 nM | – | 0.001 mg/kg | 0.039 nM | 2 mg/kg | 0.89 mg/kg | 0.53 mg/kg | 2.6 mg/kg | – | – | – | 10% | – | – | – | – | – | –
7 | COc1cccc(-c2cc([C@H]3C[C@@H]4CC[C@H]3N4)cnc2Cl)c1 | 558 nM | – | 0.029 mg/kg | 0.019 nM | 0.8 mg/kg | 0.7 mg/kg | 0.2 mg/kg | 0.7 mg/kg | – | – | – | 0% | – | – | – | – | – | –
8 | c1cnc2cc3c(cc2n1)[C@@H]1CNC[C@H]3C1 | – | – | – | – | – | – | – | – | – | – | – | – | inactive | inactive | – | – | – | –
9 | Nc1cccc(-c2cc([C@H]3C[C@@H]4CC[C@H]3N4)cnc2Cl)c1 | 256 nM | 0.026 mg/kg | 0.00014 mg/kg | 0.017 nM | 0.3 mg/kg | 0.31 mg/kg | 0.03 mg/kg | 0.34 mg/kg | – | – | – | – | – | – | – | – | – | –
10 | Clc1ccc([C@@H]2C[C@H]3CC[C@@H]2N3)cn1 (stereo in doubt; (+)-1) [(+)-EPIBATIDINE] | – | – | – | – | 0.004 mg/kg | 0.004 mg/kg | 0.001 mg/kg | 0.0061 mg/kg | – | – | – | – | – | – | – | – | – | –
11 | O=[N+]([O-])c1ccc(-c2cc([C@H]3C[C@@H]4CC[C@H]3N4)cnc2Cl)cc1 | 250 nM | – | 0.007 mg/kg | 0.015 nM | 0.38 mg/kg | 0.23 mg/kg | 0.24 mg/kg | 0.46 mg/kg | – | – | – | – | – | – | 17% | – | – | –
12 | Clc1ncc([C@H]2C[C@@H]3CC[C@H]2N3)cc1-c1cccc(Br)c1 | 85 nM | 0.22 mg/kg | 0.01 mg/kg | 0.016 nM | 2.2 mg/kg | 0.67 mg/kg | 0.11 mg/kg | 0.54 mg/kg | – | – | – | – | – | – | – | – | – | –
13 | Nc1ccc(-c2cc([C@H]3C[C@@H]4CC[C@H]3N4)cnc2Cl)cc1 | 234 nM | – | 0.006 mg/kg | 0.034 nM | 4.5 mg/kg | 1.1 mg/kg | 0.52 mg/kg | 5 mg/kg | – | – | – | 0% | – | – | – | – | – | –
14 | Clc1ccc([C@@H]2C[C@H]3CC[C@@H]2N3)cn1 (stereo in doubt; (-)-1) [(+)-EPIBATIDINE] | – | – | – | – | – | – | – | – | – | – | – | – | – | – | – | 0.0066 mg/kg | – | –
15 | CN1CCC[C@H]1c1cccnc1 [NICOTINE] | – | – | – | – | 0.65 mg/kg | 1 mg/kg | 0.5 mg/kg | 1.3 mg/kg | – | – | – | – | – | – | – | – | – | –
16 | COc1ccc(-c2cc([C@H]3C[C@@H]4CC[C@H]3N4)cnc2Cl)cc1 | 175 nM | – | 0.01 mg/kg | 0.022 nM | 1.1 mg/kg | 0.79 mg/kg | 0.43 mg/kg | 2.36 mg/kg | – | – | – | – | – | – | – | – | 10% | –
17 | Clc1ncc([C@H]2C[C@@H]3CC[C@H]2N3)cc1-c1ccccc1 | 260 nM | – | 0.28 mg/kg | 0.021 nM | 1 mg/kg | 0.4 mg/kg | 0.35 mg/kg | 0.7 mg/kg | – | – | – | – | – | – | – | – | – | 30%
